Source: ChEMBL document CHEMBL1121970, “Potential radiosensitizing agents. 5. 2-Substituted benzimidazole derivatives” (1982)

Tests used:
V79 = experiment: Inhibitory activity against hypoxic Chinese hamster cells(V-79) in culture by colony formation assay; type: functional; conditions: Cricetulus griseus, read-out: ED50 (the source's name)
[1] = Sensitizer enhancement ratio was determined by dividing the Do value obtained from the control radiation survival curve by the Do value obtained from the radiation survival curve; type: functional
CHO [2] = experiment: Radiosensitizing activity against chinese hamster cells was determined in the presence of the sensitizer under nitrogen at a concentration of 1.0 mM; type: functional, Cricetulus griseus
In short: (§1)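 V-79 Chinese hamster monolayers (exponentially growing, MEM with 15% fetal calf serum), about 200 cells per dish. Made hypoxic by purging sealed containers with 95% N2/5% CO2 for 1 h. Drug at maximum nontoxic concentration (1 mM or less) for 2 h at 37 °C. Cobalt-60 irradiation, 1400 rad, at room temperature. Medium replaced, colonies counted after 6 days; % survival.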

[3] = Sensitizer enhancement ratio(SER) was determined; type: functional
CHO [4] = experiment: Radiosensitizing activity against chinese hamster cells was determined in the presence of the sensitizer under nitrogen at a concentration of 0.010 mM; type: functional, Cricetulus griseus; in short: as §1

Structure (SMILES) | EC50 (V79) [µM] | SER [1] | Survivals (CHO [2]) [%] | SER [3] | Survivals (CHO [4]) [%]
COCC(O)Cn1c([N+](=O)[O-])nc2ccccc21 (stereo unspecified) | 4800 | 2 | 9.4 |  | 
COCC(O)Cn1c(C(C)=O)nc2ccccc21 (stereo unspecified) | > 5000 | 1 | 23 |  | 
COCC(O)Cn1c(C#N)nc2ccccc21 (stereo unspecified) | 1200 | 1 | 23 |  | 
COCC(O)Cn1c(C(F)(F)F)nc2cc([N+](=O)[O-])ccc21 (stereo unspecified) | > 5000 | 1.4 | 13.8 |  | 
CCOC(=O)Cn1c([N+](=O)[O-])nc2ccccc21 | 300 | 2.3 | 2.7 |  | 
CCOC(=O)Cn1c([N+](=O)[O-])nc2cc([N+](=O)[O-])ccc21 | 16 |  | 26.7 | 1 | 
CCOC(=O)Cn1c([N+](=O)[O-])nc2ccc([N+](=O)[O-])cc21 | 6 |  |  | 1 | 22.9
COCC(O)Cn1c(S(C)(=O)=O)nc2ccccc21 (stereo unspecified) | 3200 | 1 | 25.8 |  | 
COCC(O)Cn1c(C(F)(F)F)nc2ccc([N+](=O)[O-])cc21 (stereo unspecified) | 3000 | 1.2 | 17.6 |  | 
COCC(O)Cn1c(C(F)(F)F)nc2ccccc21 (stereo unspecified) | > 5000 | 1.1 | 22 |  | 
COCC(O)Cn1c(C(C)=O)nc2cc([N+](=O)[O-])ccc21 (stereo unspecified) | > 5000 | 1.2 | 11.3 |  | 
COCC(O)Cn1c(C(N)=O)nc2ccccc21 (stereo unspecified) | > 5000 | 1.1 | 21 |  | 
